# Assay results published in paper PMC7661742 (Molecular cancer therapeutics, 2020).
# pIC50: −log10 of the molar value.
# Columns and labels:
# CDK19 = CDK19 (Homo sapiens, UniProt Q9BWU1); assay: SelectScreen Kinase Profiling, CDK19; assay type: biochemical
# In short: (§1)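 Kinases were run in a commercial kinase profiling service. Single-point tests used 1 μM test compound at the ATP concentration specified per kinase. IC50 curves started at 20 μM, followed by 10 subsequent […] dilution steps.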
# CDK9 = CDK9 (Homo sapiens, UniProt P50750); assay: SelectScreen Kinase Profiling, CDK9; assay type: biochemical
# CDK9, sequence (P50750 whole entry): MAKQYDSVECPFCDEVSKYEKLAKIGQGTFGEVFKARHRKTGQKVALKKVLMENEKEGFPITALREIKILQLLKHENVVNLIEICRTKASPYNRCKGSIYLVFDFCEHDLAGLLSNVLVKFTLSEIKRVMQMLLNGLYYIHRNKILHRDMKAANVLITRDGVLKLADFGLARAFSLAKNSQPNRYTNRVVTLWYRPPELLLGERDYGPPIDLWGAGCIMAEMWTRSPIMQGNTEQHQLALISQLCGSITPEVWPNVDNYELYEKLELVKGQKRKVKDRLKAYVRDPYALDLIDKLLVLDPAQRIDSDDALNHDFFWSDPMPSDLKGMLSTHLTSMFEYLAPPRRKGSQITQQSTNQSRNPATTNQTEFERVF
# CDK9, sequence (O60563 whole entry partner): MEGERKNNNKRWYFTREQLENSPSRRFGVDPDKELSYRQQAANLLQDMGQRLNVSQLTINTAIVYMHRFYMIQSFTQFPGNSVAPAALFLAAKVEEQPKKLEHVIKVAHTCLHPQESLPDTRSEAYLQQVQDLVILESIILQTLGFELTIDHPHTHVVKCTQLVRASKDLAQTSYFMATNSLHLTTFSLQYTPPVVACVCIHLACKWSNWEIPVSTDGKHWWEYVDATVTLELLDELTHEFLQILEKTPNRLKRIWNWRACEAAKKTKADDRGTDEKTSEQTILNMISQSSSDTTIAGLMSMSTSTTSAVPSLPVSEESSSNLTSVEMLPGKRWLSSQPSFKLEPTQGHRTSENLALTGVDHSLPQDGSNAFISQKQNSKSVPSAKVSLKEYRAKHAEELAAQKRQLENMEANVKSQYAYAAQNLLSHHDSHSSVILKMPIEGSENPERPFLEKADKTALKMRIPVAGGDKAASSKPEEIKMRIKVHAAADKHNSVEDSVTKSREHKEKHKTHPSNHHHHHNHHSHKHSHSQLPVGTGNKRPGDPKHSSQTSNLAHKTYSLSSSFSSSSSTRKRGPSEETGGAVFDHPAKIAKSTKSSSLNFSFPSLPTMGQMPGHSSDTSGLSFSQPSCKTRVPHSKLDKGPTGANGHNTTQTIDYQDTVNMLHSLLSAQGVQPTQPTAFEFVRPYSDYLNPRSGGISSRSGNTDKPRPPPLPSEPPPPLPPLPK
# In short: as §1
# B16-F10-luc2 melanoma = assay: In vivo efficacy, B16-F10-luc2 syngeneic melanoma model; settings: 10 mg/kg daily oral
# In short: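 Female C57BL/6N mice received 100 thousand B16-F10-luc2 cells intravenously. They were randomized by body weight on day 5, 10 mice per group, then dosed orally once daily. Tumor burden was read as average radiance by luciferase in vivo imaging, alongside survival and body weight. TGI = [1-((treated(final) – treated(Day1))/(control(final) – control(Day1)))] * 100%.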
# B16-F10 cells = assay: Viability assay, B16-F10; assay type: cell-based, mouse
# In short: (§2)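 Mouse tumour cells were plated in 96-well plates with CDK8/19 inhibitor over a concentration range, with 72 h or 120 h timing depending on the growth of each line. Cells were held at 37°C, humidified, 5% CO2. Viability was read by CellTiter-Glo luminescence or AlamarBlue, and curves were fitted by iterative sigmoidal analysis.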
# CDK7 = CDK7 (Homo sapiens, UniProt P50613); assay: SelectScreen Kinase Profiling, CDK7; assay type: biochemical
# CDK7, sequence (P50613 whole entry): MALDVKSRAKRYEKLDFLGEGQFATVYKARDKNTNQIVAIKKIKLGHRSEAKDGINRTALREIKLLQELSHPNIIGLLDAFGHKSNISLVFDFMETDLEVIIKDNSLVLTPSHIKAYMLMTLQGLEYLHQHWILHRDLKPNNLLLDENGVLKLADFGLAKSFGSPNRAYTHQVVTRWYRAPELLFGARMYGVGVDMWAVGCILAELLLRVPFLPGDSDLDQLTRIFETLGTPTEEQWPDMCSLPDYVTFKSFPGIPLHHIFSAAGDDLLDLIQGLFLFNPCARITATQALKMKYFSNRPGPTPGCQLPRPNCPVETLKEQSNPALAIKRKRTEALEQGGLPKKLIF
# CDK7, sequence (P51946 whole entry partner): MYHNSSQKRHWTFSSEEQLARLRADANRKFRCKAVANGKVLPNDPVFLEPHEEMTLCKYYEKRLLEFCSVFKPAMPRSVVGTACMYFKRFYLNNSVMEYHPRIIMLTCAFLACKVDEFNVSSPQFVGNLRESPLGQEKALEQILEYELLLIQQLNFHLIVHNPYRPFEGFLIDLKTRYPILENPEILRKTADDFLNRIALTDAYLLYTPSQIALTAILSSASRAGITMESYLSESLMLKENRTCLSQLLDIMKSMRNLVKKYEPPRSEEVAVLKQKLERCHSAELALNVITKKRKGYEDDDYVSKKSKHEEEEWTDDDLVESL
# CDK7, sequence (P51948 whole entry partner): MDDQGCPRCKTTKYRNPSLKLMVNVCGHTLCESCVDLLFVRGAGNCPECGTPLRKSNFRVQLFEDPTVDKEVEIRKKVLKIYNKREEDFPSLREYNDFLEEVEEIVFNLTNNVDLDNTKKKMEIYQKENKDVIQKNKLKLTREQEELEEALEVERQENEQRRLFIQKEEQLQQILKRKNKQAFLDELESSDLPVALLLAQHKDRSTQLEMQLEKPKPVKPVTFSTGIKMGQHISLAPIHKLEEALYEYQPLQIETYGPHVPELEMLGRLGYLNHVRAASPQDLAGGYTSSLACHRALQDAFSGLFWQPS
# In short: as §1
# EMT6 cells = assay: Viability assay, EMT6; assay type: cell-based, mouse
# In short: as §2
# [1] = tested on: primary leukemia cells from chronic lymphocytic leukemia patients; assay: CD20-mediated ADCC with rituximab on primary CLL cells; assay type: cell-based, human
# In short: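 Primary CLL cells and autologous PBMCs from patients were cultured 48 h with rituximab (10 μg/ml) plus CDK8/19 inhibitor or vehicle. Leukemia-cell depletion was counted by flow cytometry against PKH26 reference microbeads and normalised to the mean of DMSO controls (n=5). The no-NK arm used CLL cells pretreated 48 h with vehicle or inhibitor, then 4 h with vehicle or rituximab. Cell death was read by flow cytometry (n=4).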
# MC38 tumors = assay: In vivo efficacy, MC-38 murine syngeneic colon adenocarcinoma model; set-up: species or system mouse; settings: BI-1347 10 mg/kg daily oral; anti-PD-1 10 mg/kg i.p. twice weekly
# In short: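 Female C57BL/6N mice were implanted subcutaneously with 100 thousand MC38 cells and randomized by body weight on day 3, 5 mice per group. The anti-PD-1 was rat IgG2a anti-mouse PD-1 (RMP1–14). Readouts were response and TGI at day 20 and complete responses at study end. Groups were compared by one-tailed, non-adjusted Mann Whitney test.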
# CDK2 = CDK2 (Homo sapiens, UniProt P24941); assay: SelectScreen Kinase Profiling, CDK2; assay type: biochemical
# In short: as §1
# [2] = tested on: granzyme B-positive murine spleen-derived NK cells; assay: Modulation of granzyme B in mouse splenocytes; assay type: cell-based; settings: murine spleen-derived NK cells activated with IL-15 in vitro; 150 nmol/l, 44 h
# In short: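 Cells received 2.5 ng/ml IL-15, 150 nmol/l test compound, or both, for 44 h at 37°C and 5% CO2. Protein transport inhibitor was present for the last 4 h. Cells were stained for CD3ε, NK1.1 and intracellular granzyme B after fix/perm and gated viable CD3−NK1.1+GZMB+ (3–6 mice per group).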
# MC-38 cells = assay: Viability assay, MC-38; assay type: cell-based, mouse
# In short: as §2
# EMT6 tumors = assay: In vivo efficacy, EMT6 murine mammary carcinoma model; set-up: species or system mouse; settings: BI-1347 monotherapy
# Mouse pharmacokinetics = assay type: in vivo; settings: mice
# In short: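 C57BL/6 mice (n=3 per group) were given test compound orally at 25 mg/kg or intravenously at 1 mg/kg. Plasma concentrations were measured by LC-MS at set time points after dosing.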
# CDK6 = CDK6 (Homo sapiens, UniProt Q00534); assay: SelectScreen Kinase Profiling, CDK6; assay type: biochemical
# CDK6, sequence (Q00534 whole entry): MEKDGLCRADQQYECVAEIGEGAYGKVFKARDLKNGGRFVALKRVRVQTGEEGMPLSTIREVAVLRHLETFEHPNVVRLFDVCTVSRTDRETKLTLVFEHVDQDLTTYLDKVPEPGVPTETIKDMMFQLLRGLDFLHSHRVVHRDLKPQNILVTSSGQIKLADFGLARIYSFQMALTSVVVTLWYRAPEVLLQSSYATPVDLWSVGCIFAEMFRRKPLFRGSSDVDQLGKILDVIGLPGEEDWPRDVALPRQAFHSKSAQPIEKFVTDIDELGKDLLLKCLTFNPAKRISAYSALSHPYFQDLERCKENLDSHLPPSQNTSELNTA
# CDK6, sequence (P24385 whole entry partner): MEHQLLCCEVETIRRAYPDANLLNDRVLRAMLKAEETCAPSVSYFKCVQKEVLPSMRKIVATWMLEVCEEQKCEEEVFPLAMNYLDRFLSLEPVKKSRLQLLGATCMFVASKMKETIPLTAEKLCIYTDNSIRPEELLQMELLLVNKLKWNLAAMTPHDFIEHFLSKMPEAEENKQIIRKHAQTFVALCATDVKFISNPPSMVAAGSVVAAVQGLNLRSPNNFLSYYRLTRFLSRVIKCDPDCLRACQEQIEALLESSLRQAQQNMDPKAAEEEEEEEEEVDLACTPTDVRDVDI
# In short: as §1
# [3] = tested on: perforin secretion from NK92MI cells; assay: Perforin release assay; assay type: cell-based, human; settings: 24 h, ELISA
# In short: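 NK92MI cells were seeded at 40.000 cells/well with test compound over a concentration range and held 24 h at 37°C, humidified, 5% CO2. IL-15 (50 ng/ml) served as positive control. Secreted perforin in supernatants was quantified by ELISA.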
# Metabolic stability = assay type: in vitro ADME; settings: compared with Compound 2
# In short: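 Test compound was incubated with cryopreserved hepatocytes, and compound depletion was quantified over 240 min by LC/MS/MS. In vivo hepatic clearance was predicted from depletion using the well-stirred model.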
# CDK1 = CDK1 (Homo sapiens, UniProt P06493); assay: SelectScreen Kinase Profiling, CDK1; assay type: biochemical
# CDK1, sequence (P06493 whole entry): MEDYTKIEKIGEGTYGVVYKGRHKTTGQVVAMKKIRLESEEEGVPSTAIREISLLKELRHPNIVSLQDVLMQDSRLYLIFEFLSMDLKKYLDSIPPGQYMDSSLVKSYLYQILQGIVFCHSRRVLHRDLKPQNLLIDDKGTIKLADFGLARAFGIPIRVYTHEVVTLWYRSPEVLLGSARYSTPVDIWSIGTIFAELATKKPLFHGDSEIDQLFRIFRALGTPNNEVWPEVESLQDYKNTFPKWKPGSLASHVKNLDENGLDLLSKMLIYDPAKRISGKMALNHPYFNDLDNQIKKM
# CDK1, sequence (P14635 whole entry partner): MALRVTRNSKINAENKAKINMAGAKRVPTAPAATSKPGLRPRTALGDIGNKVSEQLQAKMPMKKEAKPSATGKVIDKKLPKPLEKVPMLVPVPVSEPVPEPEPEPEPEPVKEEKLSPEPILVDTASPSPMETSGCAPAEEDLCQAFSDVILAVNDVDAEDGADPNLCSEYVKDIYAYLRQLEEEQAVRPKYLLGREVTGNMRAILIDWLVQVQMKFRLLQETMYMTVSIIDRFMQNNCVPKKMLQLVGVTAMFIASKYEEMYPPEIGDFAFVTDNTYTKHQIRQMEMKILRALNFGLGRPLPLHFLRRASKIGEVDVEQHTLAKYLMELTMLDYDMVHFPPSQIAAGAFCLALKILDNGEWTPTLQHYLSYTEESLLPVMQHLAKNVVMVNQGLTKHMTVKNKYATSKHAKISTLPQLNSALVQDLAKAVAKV
# In short: as §1
# [4] = tested on: STAT1^S727 phosphorylation; assay type: in vivo, mouse; settings: daily oral dose of 10 mg/kg, for at least 6 h
# CDK4 = CDK4 (Homo sapiens, UniProt P11802); assay: SelectScreen Kinase Profiling, CDK4; assay type: biochemical
# CDK4, sequence (P11802 whole entry): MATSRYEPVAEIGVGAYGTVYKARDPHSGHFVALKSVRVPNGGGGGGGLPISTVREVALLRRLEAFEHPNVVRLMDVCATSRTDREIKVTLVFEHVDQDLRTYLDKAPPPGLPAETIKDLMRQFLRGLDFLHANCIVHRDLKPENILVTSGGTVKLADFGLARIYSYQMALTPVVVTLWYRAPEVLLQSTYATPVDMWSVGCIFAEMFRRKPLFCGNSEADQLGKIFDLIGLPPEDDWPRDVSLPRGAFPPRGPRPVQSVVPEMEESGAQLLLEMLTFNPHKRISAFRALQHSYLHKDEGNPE
# CDK4, sequence (P24385 whole entry partner): as the sequence (P24385 whole entry partner) above
# In short: as §1
# CDK19, sequence (Q9BWU1 whole entry): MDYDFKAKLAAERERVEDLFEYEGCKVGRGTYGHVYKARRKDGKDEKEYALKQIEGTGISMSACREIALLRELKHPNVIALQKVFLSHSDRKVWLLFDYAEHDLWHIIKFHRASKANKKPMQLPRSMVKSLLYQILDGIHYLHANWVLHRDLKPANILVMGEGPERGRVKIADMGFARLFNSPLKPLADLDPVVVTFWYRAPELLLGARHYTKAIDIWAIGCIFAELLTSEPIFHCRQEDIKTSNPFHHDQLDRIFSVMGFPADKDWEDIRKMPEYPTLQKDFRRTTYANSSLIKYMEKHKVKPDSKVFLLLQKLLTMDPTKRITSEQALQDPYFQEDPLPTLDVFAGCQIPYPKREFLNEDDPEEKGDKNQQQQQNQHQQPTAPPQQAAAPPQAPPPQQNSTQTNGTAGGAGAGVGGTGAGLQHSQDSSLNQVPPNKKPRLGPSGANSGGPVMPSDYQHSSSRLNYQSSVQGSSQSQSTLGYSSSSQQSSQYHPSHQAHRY
compound,measurement,setting,value
CN(C)C(=O)Cn1cc(-c2ccc(-c3cncc4ccccc34)cc2)cn1 [BI-1347],pIC50,CDK19,> 6.00
same,inhibition of CDK9,CDK9,no inhibition
same,median survival advantage compared to vehicle-treated animals,B16-F10-luc2 melanoma,4 days
same,tolerability (body weight),B16-F10-luc2 melanoma,well tolerated with minimal effect on body weight
same,tumor growth inhibition (TGI),B16-F10-luc2 melanoma; day 23,94%
same,tumor growth inhibition (TGI),B16-F10-luc2 melanoma; day 29,88%
same,mice surviving until day 42,B16-F10-luc2 melanoma; all control mice sacrificed by day 32,2/10
same,in vitro sensitivity,B16-F10 cells,resistant
same,inhibition of CDK7,CDK7,no inhibition
same,in vitro sensitivity,EMT6 cells,resistant
same,ADCC mediated depletion of primary leukemia cells by rituximab,"[1]; in presence of PBMCs, 48 h",enhances
same,enhanced ADCC effect in absence of NK cells,"[1]; purified CLL cells with rituximab, no NK cells",not observed
same,"CR [@ end of study, number of mice]",MC38 tumors,0/5
same,"Response [@ d20, number of mice]",MC38 tumors,2/5
same,inhibition of CDK2,CDK2,no inhibition
same,increase of the proportion of granzyme B-positive NK cells,[2],approximately 4 fold
same,in vitro sensitivity,MC-38 cells,resistant
same,median survival,EMT6 tumors; 5 days on / 5 days off intermittent scheduling,26 days
same,median survival,"EMT6 tumors; daily oral 10 mg/kg, control 22 days",22.5 days
same,exposure and bioavailability (F) after p.o. dosing,Mouse pharmacokinetics,Excellent exposure and bioavailability
same,plasma concentration 24 h after dosing relative to the CDK8 IC50,Mouse pharmacokinetics; 25 mg/kg p.o.,around 100 fold
same,clearance,Mouse pharmacokinetics; i.v. administration,14 % QH
same,inhibition of CDK6,CDK6,no inhibition
same,perforin levels in the supernatant,[3],increased perforin levels
same,metabolic stability in vitro and in vivo,Metabolic stability,higher metabolic stability
same,inhibition of CDK1,CDK1,no inhibition
same,reduction of phosphorylation of STAT1^S727,[4],60%
same,inhibition of CDK4,CDK4,no inhibition
